Test results published in ChEMBL document CHEMBL5696442, “Discovery of type II inhibitors of TGFβ-activated kinase 1 (TAK1) and mitogen-activated protein kinase kinase kinase kinase 2 (MAP4K2)” (J Med Chem, 2015).
pIC50: −log10 of the molar value.

Columns and labels:
[1] = target: T1, Mitogen-activated protein kinase kinase kinase kinase 2 (Homo sapiens) (UniProt Q12851); test: Inhibition of MAP4K2 Lys1 labeling site in human A-375 cells at 0.5 uM by KiNativ Profiling analysis relative to control; assay type: cell-based
T1 sequence (whole entry): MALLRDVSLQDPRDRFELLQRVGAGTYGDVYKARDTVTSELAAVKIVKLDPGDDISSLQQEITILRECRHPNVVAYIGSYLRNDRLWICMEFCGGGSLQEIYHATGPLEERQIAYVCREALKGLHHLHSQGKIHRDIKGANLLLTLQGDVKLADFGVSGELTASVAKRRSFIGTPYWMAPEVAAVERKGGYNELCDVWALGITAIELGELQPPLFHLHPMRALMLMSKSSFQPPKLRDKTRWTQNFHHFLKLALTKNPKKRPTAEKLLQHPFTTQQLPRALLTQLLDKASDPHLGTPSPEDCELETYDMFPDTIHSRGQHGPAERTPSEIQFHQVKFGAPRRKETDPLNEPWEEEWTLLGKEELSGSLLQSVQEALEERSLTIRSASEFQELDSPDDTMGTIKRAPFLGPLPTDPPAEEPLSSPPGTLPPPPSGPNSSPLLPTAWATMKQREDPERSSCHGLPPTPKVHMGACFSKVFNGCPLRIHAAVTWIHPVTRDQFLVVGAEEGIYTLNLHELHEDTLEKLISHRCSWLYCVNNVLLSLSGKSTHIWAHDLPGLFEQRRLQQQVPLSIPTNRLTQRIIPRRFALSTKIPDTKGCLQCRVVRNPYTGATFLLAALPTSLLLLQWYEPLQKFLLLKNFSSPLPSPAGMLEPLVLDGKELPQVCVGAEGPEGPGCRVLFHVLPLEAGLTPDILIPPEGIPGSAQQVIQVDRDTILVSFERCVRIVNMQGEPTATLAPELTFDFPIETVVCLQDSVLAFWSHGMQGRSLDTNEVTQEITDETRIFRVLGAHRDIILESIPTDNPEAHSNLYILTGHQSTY

[2] = target: T2, Tyrosine-protein kinase ABL1 (Homo sapiens, UniProt P00519); test: Inhibition of ABL ACT labeling site in human Huh-7 cell lysate at 1 uM by KiNativ Profiling analysis relative to control; assay type: subcellular
[3] = target: T3, Tyrosine-protein kinase Fer (Homo sapiens, UniProt P16591); test: Inhibition of FER Lys1 labeling site in human Huh-7 cell lysate at 1 uM by KiNativ Profiling analysis relative to control; assay type: subcellular
Target sequence in this assay (P16591 whole entry, looked up): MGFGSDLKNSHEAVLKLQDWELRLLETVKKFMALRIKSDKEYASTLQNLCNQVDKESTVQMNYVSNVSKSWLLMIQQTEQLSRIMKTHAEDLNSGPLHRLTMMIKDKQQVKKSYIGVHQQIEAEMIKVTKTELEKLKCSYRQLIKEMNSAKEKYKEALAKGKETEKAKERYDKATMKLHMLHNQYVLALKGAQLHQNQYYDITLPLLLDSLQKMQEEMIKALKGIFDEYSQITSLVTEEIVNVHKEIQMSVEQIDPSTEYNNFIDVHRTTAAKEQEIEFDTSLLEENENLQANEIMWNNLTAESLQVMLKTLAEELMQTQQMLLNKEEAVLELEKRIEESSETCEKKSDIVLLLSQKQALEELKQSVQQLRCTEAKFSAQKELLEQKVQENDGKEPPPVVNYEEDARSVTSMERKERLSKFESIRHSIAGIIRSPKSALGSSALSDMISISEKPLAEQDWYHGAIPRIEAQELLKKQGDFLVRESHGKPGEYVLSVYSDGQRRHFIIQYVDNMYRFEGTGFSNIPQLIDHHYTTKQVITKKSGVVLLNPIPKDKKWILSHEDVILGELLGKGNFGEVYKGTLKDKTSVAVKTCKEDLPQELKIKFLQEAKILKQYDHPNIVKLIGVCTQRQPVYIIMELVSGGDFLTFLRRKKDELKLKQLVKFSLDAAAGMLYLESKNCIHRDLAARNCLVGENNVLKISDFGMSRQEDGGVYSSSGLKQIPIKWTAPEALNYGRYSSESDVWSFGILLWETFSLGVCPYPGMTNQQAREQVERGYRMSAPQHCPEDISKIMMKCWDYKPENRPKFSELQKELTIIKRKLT

[4] = target: T4, Mitogen-activated protein kinase kinase kinase 7 (Homo sapiens) (UniProt O43318); test: Inhibition of TAK1 Lys2 labeling site in human A-375 cells at 0.5 uM by KiNativ Profiling analysis relative to control; assay type: cell-based
T4 sequence (whole entry): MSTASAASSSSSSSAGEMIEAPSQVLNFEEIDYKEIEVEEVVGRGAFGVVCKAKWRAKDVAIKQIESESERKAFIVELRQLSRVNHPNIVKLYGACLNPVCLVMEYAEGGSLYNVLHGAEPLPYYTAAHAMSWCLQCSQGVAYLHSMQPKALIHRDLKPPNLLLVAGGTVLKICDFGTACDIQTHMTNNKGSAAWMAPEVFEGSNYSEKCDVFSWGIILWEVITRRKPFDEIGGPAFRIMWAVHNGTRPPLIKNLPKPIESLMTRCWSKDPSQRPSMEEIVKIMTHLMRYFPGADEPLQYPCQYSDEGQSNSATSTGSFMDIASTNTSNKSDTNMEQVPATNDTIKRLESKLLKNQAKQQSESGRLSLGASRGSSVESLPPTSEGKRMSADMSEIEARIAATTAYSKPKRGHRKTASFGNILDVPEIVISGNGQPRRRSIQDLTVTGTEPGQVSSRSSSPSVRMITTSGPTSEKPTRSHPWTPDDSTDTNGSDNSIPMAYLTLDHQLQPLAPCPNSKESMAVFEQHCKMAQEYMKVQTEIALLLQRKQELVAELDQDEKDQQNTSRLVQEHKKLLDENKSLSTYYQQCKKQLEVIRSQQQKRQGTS

[5] = target: T5, Mitogen-activated protein kinase 14 (Homo sapiens, UniProt Q16539); test: Inhibition of p38 alpha (unknown origin) by KiNativ Profiling analysis
[6] = tested on: BaF3; test: Antiproliferative activity against parental mouse BaF3 cells harbouring Bcr/Abl assessed reduction in cell viability measured after 48 hrs by Celltiter-glo assay; assay type: functional, cell-based; conditions: BaF3, 48 h
How it was run: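 Cells were grown with serial dilutions of compound for 48 h, and viability was read by CellTiter-Glo. IC50 was derived from the dose–response curve. Parental Ba/F3 cells were grown in the presence of interleukin 3. The BCR-ABL line is BCR-ABL-dependent Ba/F3.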

[7] = target: T5, Mitogen-activated protein kinase 14; test: Inhibition of p38 alpha in human Huh-7 cell lysate at 1 uM by KiNativ Profiling analysis relative to control; assay type: subcellular
[8] = target: T6, Tyrosine-protein kinase Fes/Fps (Homo sapiens, UniProt P07332); test: Inhibition of FES Lys1 labeling site in human Huh-7 cell lysate at 1 uM by KiNativ Profiling analysis relative to control; assay type: subcellular
[9] = target: T3, Tyrosine-protein kinase Fer; test: Inhibition of FER (unknown origin) ACT labeling site by KiNativ Profiling analysis
Target sequence in this assay (P16591 whole entry): as the sequence (P16591 whole entry, looked up) above

[10] = target: T6, Tyrosine-protein kinase Fes/Fps; test: Inhibition of FES (unknown origin) by KiNativ Profiling analysis
[11] = tested on: BaF3; test: Antiproliferative activity against parental mouse BaF3 cells assessed reduction in cell viability measured after 48 hrs by Celltiter-glo assay; assay type: functional, cell-based; conditions: BaF3, 48 h
[12] = target: T2, Tyrosine-protein kinase ABL1; test: Inhibition of ABL Lys1 labeling site in human Huh-7 cell lysate at 1 uM by KiNativ Profiling analysis relative to control; assay type: subcellular
[13] = target: T7, Mitogen-activated protein kinase kinase kinase 7 (Homo sapiens, UniProt O43318); test: Inhibition of TAK1 (unknown origin) Lys2 labeling site by KiNativ Profiling analysis
T7 sequence (O43318 whole entry): T4 sequence (whole entry)

[14] = target: T8, Mitogen-activated protein kinase kinase kinase kinase 2 (Homo sapiens, UniProt Q12851); test: Inhibition of MAP4K2 (unknown origin) Lys1 labeling site by KiNativ Profiling analysis
T8 sequence (Q12851 whole entry): T1 sequence (whole entry)

[15] = Cmax in Swiss albino mouse at 10 mg/kg, po measured upto 24 hrs by LC/MS/MS analysis; assay type: ADME, organism-based; conditions: in vivo
[16] = AUC last in Swiss albino mouse at 10 mg/kg, po measured upto 24 hrs by LC/MS/MS analysis; assay type: ADME, organism-based; conditions: in vivo
[17] = Volume of distribution at steady state in Swiss albino mouse at 1 mg/kg, iv measured upto 24 hrs by LC/MS/MS analysis; assay type: ADME, organism-based; conditions: in vivo
How it was run: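 Blood was sampled at 0, 0.083, 0.25, 0.5, 1, 2, 4, 8, 12 and 24 h (three mice per point, K2EDTA). Plasma was precipitated with acetonitrile and quantified by LC/MS/MS (LLOQ 1.138 ng/mL).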

[18] = Half life in Swiss albino mouse at 1 mg/kg, iv measured upto 24 hrs by LC/MS/MS analysis; assay type: ADME, organism-based; conditions: in vivo
How it was run: (§1)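 Male Swiss albino mice. […] Blood was taken into K2EDTA from three mice per time point, from 0 to 24 h. Plasma was precipitated with acetonitrile and analysed by LC/MS/MS (LLOQ 1.138 ng/mL).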

[19] = AUC last in Swiss albino mouse at 1 mg/kg, iv measured upto 24 hrs by LC/MS/MS analysis; assay type: ADME, organism-based; conditions: in vivo; how it was run: as §1
[20] = Cmax in Swiss albino mouse at 1 mg/kg, iv measured upto 24 hrs by LC/MS/MS analysis; assay type: ADME, organism-based; conditions: in vivo; how it was run: as §1
[21] = Oral bioavailability in Swiss albino mouse at 10 mg/kg measured upto 24 hrs by LC/MS/MS analysis; assay type: ADME, organism-based; conditions: in vivo
How it was run: (§2)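 Blood was taken at 0, 0.25, 0.5, 1, 2, 4, 6, 8, 12 and 24 h from three mice per time point, into K2EDTA. Plasma was acetonitrile-precipitated and analyzed by LC/MS/MS (LLOQ 1.138 ng/mL).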

[22] = Tmax in Swiss albino mouse at 10 mg/kg, po measured upto 24 hrs by LC/MS/MS analysis; assay type: ADME, organism-based; conditions: in vivo; how it was run: as §2

T6 sequence (P07332 whole entry): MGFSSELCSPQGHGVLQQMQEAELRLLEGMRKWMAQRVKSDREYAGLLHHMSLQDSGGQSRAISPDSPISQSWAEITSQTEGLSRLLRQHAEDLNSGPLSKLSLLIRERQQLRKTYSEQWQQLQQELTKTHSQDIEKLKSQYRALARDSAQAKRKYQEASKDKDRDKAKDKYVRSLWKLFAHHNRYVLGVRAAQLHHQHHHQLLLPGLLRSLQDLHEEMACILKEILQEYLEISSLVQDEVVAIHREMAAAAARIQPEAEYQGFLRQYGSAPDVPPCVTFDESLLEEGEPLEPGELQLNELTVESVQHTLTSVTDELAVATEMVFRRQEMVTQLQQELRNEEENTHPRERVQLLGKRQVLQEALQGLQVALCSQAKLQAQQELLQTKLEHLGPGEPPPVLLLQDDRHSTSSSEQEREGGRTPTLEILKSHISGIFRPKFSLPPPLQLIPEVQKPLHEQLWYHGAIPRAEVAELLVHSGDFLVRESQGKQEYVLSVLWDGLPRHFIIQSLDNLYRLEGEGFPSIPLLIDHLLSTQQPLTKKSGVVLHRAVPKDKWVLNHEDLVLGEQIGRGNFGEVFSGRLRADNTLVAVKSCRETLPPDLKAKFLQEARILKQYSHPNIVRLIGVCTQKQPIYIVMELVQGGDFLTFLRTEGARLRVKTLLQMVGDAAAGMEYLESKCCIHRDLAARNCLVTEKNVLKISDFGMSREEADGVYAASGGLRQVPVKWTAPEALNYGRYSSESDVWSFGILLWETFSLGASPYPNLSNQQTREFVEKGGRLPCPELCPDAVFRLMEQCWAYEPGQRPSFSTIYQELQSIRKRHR
T5 sequence (Q16539 whole entry): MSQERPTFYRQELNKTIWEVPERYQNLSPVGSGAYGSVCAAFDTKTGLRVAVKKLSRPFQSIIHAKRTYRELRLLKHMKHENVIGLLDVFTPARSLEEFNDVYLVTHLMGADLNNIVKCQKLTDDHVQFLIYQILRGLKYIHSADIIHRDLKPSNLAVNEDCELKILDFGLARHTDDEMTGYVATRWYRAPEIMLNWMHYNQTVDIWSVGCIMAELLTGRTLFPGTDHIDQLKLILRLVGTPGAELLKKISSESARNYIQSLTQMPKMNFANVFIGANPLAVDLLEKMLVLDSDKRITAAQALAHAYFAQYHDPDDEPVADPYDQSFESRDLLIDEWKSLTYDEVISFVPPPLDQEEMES
T2 sequence (P00519 whole entry): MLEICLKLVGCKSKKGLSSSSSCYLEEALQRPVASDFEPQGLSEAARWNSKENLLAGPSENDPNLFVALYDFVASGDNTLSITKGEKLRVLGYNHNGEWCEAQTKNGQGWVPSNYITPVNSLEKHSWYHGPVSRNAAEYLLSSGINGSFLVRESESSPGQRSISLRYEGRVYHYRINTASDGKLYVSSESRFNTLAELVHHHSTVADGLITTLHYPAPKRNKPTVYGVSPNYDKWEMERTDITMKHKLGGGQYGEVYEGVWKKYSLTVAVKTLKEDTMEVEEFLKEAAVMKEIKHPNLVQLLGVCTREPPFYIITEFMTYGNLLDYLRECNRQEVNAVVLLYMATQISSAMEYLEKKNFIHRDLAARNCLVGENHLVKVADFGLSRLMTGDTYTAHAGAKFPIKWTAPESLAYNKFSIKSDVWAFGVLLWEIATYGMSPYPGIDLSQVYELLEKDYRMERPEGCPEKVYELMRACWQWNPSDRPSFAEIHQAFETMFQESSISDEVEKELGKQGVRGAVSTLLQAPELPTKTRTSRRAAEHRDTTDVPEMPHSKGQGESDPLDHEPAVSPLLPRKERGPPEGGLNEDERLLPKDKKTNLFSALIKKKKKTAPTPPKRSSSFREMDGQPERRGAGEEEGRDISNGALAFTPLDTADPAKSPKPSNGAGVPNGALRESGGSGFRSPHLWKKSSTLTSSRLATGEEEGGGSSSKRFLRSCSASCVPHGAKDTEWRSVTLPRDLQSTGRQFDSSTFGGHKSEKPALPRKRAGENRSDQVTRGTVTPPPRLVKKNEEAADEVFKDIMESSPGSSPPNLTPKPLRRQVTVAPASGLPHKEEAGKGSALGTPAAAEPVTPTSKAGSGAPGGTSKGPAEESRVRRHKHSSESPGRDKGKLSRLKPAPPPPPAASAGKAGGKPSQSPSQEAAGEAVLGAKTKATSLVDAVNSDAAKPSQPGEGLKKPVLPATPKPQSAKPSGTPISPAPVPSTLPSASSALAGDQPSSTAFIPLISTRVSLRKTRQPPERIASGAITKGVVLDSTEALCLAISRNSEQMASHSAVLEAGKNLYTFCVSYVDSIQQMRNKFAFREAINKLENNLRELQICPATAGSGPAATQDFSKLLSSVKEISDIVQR

SMILES	inhibition [1] [%]	inhibition [2] [%]	inhibition [3] [%]	inhibition [4] [%]	pIC50 [5]	pIC50 [6]	inhibition [7] [%]	inhibition [8] [%]	pIC50 [9]	pIC50 [10]	pIC50 [11]	inhibition [12] [%]	pIC50 [13]	pIC50 [14]	further results
CCN1CCN(Cc2ccc(NC(=O)c3ccc(C)c(Oc4cc(NC)ncn4)c3)cc2C(F)(F)F)CC1	91.3	74.1	75.8	78.5	6.60	7.34	98.6	78.5	6.24	6.60	< 5.00	58.4			
CCN1CCN(Cc2ccc(NC(=O)c3ccc(C)c(Oc4ncnc5cc(OC)c(OC)cc45)c3)cc2C(F)(F)F)CC1	93.2	80.6	92.9	83.7		7.04		94.7	7.44	7.29	< 5.00	78.8	6.89	7.52	
CCN1CCN(Cc2ccc(NC(=O)c3ccc(C)c(Oc4ncnc5[nH]ccc45)c3)cc2C(F)(F)F)CC1	> 86	74.2		77.7	6.89	7.26	85.2				5.09		7.35	7.70	Cmax [15]: 134 ng/mL; AUClast [16]: 516.2 ng·h/mL; Vdss [17]: 9.5 L/kg; t1/2 [18]: 2.33 h; AUClast [19]: 236.6 ng·h/mL; Cmax [20]: 230.9 ng/mL; F [21]: 21.8%; Tmax [22]: 2 h
